Key:
[1] = molecular target: MAP kinase-activated protein kinase 2 (Homo sapiens) (UniProt P49137); test: Inhibition of MAPKAPK2 at 1 uM
[2] = molecular target: Mitogen-activated protein kinase 8 (Homo sapiens) (UniProt P45983); test: Inhibition of JNK1 at 1 uM
[3] = molecular target: Aurora kinase C (Homo sapiens) (UniProt Q9UQB9); test: Inhibition of Aurora C at 1 uM
[4] = molecular target: Ephrin type-A receptor 1 (Homo sapiens) (UniProt P21709); test: Inhibition of EPHA1 at 1 uM
[5] = molecular target: Casein kinase I isoform delta (Homo sapiens) (UniProt P48730); test: Inhibition of CK1delta at 1 uM
[6] = molecular target: Calcium/calmodulin-dependent protein kinase type 1D (Homo sapiens) (UniProt Q8IU85); test: Inhibition of CaMK1delta at 1 uM
Chain of Calcium/calmodulin-dependent protein kinase type 1D (Homo sapiens) (Q8IU85 whole entry, looked up): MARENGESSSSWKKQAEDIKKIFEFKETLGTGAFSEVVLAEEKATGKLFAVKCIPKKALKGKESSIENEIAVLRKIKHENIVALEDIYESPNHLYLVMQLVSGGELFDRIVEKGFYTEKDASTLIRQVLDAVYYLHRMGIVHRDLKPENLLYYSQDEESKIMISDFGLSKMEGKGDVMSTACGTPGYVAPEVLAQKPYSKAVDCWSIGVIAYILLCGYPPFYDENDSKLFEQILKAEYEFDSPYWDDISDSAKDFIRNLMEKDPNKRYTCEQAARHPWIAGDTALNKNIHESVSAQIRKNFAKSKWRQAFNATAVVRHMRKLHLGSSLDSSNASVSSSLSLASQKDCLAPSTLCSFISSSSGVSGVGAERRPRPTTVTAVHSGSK

[7] = molecular target: Serine/threonine-protein kinase PAK 3 (Homo sapiens) (UniProt O75914); test: Inhibition of PAK3 at 1 uM
Chain of Serine/threonine-protein kinase PAK 3 (Homo sapiens) (O75914 whole entry, looked up): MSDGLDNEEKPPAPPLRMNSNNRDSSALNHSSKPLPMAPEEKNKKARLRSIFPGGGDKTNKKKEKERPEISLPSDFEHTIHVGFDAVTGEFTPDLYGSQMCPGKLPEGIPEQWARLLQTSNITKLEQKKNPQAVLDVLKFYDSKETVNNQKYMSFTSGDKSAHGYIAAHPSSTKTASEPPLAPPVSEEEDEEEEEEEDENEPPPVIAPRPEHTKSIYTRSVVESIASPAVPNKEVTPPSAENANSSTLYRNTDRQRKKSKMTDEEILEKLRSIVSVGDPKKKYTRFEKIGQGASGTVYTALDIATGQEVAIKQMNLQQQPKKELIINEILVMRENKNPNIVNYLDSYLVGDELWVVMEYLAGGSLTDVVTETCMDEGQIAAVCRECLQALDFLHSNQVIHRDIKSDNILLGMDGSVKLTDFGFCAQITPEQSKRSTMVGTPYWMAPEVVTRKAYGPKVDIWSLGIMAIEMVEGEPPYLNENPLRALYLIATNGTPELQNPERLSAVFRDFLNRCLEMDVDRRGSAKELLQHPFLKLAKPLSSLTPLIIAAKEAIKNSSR

[8] = molecular target: Macrophage colony-stimulating factor 1 receptor (Homo sapiens) (UniProt P07333); test: Inhibition of FMS at 1 uM
[9] = molecular target: G protein-coupled receptor kinase 4 (Homo sapiens) (UniProt P32298); test: Inhibition of GRK4 at 1 uM
[10] = molecular target: Tyrosine-protein kinase ABL1 (Homo sapiens) (UniProt P00519); test: Inhibition of ABL1 at 1 uM
Aurora kinase B [11] = molecular target: T1, Aurora kinase B (Homo sapiens, UniProt Q96GD4); test: Inhibition of Aurora B at 1 uM
T1 sequence (Q96GD4 whole entry): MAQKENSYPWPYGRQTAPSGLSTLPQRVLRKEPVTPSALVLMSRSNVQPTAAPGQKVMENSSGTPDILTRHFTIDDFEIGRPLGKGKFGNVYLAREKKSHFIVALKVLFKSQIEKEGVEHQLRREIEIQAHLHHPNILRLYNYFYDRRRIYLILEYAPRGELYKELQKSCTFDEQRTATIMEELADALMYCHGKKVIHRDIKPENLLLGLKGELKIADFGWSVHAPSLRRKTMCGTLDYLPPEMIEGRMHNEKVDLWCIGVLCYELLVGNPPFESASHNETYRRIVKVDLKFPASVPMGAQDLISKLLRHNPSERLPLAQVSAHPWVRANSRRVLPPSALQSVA

[12] = molecular target: Hepatocyte growth factor receptor (Homo sapiens) (UniProt P08581); test: Inhibition of c-Met at 1 uM
[13] = molecular target: Serine/threonine-protein kinase Chk1 (Homo sapiens) (UniProt O14757); test: Inhibition of CHK1 at 1 uM
[14] = molecular target: Tyrosine-protein kinase BTK (Homo sapiens) (UniProt Q06187); test: Inhibition of BTK at 1 uM
Chain of Tyrosine-protein kinase BTK (Homo sapiens) (Q06187 whole entry, canonical isoform): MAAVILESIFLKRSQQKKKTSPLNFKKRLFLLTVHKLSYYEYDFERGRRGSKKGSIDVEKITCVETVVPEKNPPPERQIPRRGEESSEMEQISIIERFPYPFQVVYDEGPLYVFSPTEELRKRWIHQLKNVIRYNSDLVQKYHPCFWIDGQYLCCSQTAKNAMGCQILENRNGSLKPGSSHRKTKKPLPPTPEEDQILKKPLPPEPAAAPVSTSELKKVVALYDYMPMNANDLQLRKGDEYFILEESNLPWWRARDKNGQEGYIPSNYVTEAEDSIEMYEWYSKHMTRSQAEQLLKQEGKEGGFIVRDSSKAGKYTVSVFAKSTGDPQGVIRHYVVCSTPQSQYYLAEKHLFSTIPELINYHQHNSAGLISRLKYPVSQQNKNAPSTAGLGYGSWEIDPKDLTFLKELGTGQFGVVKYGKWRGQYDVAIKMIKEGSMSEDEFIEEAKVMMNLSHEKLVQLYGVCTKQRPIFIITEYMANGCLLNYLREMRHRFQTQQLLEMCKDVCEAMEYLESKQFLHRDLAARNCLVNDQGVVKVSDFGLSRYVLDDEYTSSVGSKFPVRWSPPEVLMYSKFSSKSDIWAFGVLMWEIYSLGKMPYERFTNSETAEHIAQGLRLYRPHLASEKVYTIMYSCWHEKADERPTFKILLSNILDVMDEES

[15] = molecular target: Casein kinase I isoform alpha (Homo sapiens) (UniProt P48729); test: Inhibition of CK1alpha1 at 1 uM
[16] = molecular target: Receptor tyrosine-protein kinase erbB-2 (Homo sapiens) (UniProt P04626); test: Inhibition of HER2 at 1 uM
Chain of Receptor tyrosine-protein kinase erbB-2 (Homo sapiens) (P04626 whole entry): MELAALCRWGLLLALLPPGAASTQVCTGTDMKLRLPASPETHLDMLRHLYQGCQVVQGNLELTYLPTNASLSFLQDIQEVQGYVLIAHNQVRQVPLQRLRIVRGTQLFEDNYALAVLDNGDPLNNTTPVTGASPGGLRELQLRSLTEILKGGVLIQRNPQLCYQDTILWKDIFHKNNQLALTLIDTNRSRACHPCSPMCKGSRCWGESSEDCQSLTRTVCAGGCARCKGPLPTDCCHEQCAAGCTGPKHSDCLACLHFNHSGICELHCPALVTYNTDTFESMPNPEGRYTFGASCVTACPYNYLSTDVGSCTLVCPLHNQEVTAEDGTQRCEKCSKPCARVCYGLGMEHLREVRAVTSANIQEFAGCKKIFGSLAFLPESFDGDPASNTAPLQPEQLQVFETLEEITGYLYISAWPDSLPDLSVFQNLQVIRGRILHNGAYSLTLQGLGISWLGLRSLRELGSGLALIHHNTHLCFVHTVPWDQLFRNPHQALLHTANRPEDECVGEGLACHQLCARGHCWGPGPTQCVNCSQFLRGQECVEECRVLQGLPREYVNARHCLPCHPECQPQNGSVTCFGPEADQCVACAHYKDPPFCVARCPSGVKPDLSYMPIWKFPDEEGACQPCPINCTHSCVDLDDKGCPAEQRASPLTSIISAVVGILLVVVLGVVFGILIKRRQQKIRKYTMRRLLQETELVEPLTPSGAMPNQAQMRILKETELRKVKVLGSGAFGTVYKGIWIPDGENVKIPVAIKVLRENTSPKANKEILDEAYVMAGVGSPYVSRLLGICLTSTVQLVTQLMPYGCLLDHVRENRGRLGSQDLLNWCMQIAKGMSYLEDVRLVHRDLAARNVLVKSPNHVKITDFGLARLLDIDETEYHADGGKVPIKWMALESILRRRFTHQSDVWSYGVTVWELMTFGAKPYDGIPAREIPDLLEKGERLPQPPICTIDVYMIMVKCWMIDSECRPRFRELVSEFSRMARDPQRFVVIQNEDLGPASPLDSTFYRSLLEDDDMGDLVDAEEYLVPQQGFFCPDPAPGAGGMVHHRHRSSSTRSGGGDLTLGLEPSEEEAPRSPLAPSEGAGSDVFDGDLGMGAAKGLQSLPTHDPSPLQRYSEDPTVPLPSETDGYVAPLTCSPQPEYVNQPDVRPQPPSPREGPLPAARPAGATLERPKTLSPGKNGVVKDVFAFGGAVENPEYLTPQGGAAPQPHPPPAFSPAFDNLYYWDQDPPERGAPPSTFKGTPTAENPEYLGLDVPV

Aurora kinase B [17] = molecular target: Aurora kinase B (Homo sapiens, UniProt Q96GD4, E161T); test: Inhibition of N-terminal flag-tagged Aurora B E161T mutant expressed in Escherichia coli BL21-DE3
Chain of Aurora kinase B (Homo sapiens, UniProt Q96GD4, E161T) (Q96GD4 whole entry E161T): as the sequence (Q96GD4 whole entry) above, with E161T counted along it

[18] = molecular target: Serine/threonine-protein kinase B-raf (Homo sapiens) (UniProt P15056); test: Inhibition of BRAF at 1 uM
[19] = molecular target: Serine/threonine-protein kinase MRCK alpha (Homo sapiens) (UniProt Q5VT25); test: Inhibition of MRCKalpha at 1 uM
[20] = molecular target: Casein kinase II subunit alpha (Homo sapiens) (UniProt P68400); test: Inhibition of CK2alpha1 at 1 uM
[21] = molecular target: Casein kinase I isoform gamma-2 (Homo sapiens) (UniProt P78368); test: Inhibition of CK1gamma2 at 1 uM
Chain of Casein kinase I isoform gamma-2 (Homo sapiens) (P78368 whole entry, looked up, canonical isoform): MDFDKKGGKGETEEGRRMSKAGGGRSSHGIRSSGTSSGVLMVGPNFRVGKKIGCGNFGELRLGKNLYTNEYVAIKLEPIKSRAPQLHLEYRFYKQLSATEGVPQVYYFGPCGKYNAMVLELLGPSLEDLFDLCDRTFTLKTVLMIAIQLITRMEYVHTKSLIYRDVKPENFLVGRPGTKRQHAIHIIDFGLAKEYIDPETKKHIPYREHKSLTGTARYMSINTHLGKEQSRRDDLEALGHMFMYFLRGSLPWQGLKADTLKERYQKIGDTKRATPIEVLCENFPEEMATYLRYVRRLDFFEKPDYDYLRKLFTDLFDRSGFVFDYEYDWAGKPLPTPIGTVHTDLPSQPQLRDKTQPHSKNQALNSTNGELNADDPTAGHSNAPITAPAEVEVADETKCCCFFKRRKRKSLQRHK

[22] = molecular target: ALK tyrosine kinase receptor (Homo sapiens) (UniProt Q9UM73); test: Inhibition of ALK at 1 uM
[23] = molecular target: Ribosomal protein S6 kinase alpha-1 (Homo sapiens) (UniProt Q15418); test: Inhibition of RSK1 at 1 uM
[24] = molecular target: Glycogen synthase kinase-3 beta (Homo sapiens) (UniProt P49841); test: Inhibition of GSK3-beta at 1 uM
[25] = molecular target: Ephrin type-B receptor 1 (Homo sapiens) (UniProt P54762); test: Inhibition of EPHB1 at 1 uM
[26] = molecular target: T2, Cyclin-dependent kinase 2 (Homo sapiens, UniProt P24941); test: Inhibition of CDK2/cyclin A at 1 uM
[27] = molecular target: Eukaryotic elongation factor 2 kinase (Homo sapiens) (UniProt O00418); test: Inhibition of EEF2K at 1 uM
[28] = molecular target: Mitogen-activated protein kinase kinase kinase kinase 2 (Homo sapiens) (UniProt Q12851); test: Inhibition of GCK at 1 uM
[29] = molecular target: Mitogen-activated protein kinase kinase kinase 9 (Homo sapiens) (UniProt P80192); test: Inhibition of MLK1 at 1 uM
[30] = molecular target: Fibroblast growth factor receptor 1 (Homo sapiens) (UniProt P11362); test: Inhibition of FGFR1 at 1 uM
[31] = molecular target: Beta-adrenergic receptor kinase 1 (Homo sapiens) (UniProt P25098); test: Inhibition of GRK2 at 1 uM
Chain of Beta-adrenergic receptor kinase 1 (Homo sapiens) (P25098 whole entry): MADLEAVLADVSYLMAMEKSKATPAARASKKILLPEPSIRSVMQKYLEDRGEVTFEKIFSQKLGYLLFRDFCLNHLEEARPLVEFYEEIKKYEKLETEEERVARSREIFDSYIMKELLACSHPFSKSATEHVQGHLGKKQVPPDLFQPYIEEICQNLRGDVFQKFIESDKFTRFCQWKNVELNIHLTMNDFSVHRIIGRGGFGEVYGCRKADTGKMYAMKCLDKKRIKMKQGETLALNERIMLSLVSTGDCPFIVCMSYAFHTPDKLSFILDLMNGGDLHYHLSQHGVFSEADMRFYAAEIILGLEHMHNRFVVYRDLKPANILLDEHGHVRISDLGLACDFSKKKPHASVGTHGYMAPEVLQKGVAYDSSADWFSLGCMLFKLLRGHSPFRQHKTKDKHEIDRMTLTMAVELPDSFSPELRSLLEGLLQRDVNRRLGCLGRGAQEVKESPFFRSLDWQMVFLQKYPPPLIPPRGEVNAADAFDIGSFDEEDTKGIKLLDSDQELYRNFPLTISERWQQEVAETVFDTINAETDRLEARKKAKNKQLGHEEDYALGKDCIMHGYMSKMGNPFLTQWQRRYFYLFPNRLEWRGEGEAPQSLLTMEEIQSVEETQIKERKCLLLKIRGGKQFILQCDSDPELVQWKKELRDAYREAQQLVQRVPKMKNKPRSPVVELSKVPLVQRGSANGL

[32] = molecular target: Rho-associated protein kinase 1 (Homo sapiens) (UniProt Q13464); test: Inhibition of ROCK1 at 1 uM
[33] = molecular target: Cytoplasmic tyrosine-protein kinase BMX (Homo sapiens) (UniProt P51813); test: Inhibition of BMX at 1 uM
Chain of Cytoplasmic tyrosine-protein kinase BMX (Homo sapiens) (P51813 whole entry): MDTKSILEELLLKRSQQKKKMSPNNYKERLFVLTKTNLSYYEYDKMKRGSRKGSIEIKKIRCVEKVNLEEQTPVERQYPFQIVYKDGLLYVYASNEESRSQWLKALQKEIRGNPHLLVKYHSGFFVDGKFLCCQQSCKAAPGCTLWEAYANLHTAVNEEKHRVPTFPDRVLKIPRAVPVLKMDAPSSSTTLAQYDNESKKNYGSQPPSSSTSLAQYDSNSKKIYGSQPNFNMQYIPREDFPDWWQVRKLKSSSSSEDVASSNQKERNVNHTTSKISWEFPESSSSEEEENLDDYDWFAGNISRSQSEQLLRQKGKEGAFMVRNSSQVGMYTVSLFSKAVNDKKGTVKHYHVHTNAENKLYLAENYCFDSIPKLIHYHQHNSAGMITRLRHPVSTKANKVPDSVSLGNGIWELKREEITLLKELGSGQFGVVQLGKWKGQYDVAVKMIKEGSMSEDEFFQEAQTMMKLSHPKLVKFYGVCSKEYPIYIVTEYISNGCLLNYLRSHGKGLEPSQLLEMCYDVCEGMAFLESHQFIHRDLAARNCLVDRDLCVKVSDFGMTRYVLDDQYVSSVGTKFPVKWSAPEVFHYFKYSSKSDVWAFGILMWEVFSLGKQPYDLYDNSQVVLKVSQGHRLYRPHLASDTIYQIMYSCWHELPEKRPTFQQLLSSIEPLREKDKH

[34] = molecular target: Dual specificity protein kinase CLK1 (Homo sapiens) (UniProt P49759); test: Inhibition of CLK1 at 1 uM
[35] = molecular target: Serine/threonine-protein kinase Nek2 (Homo sapiens) (UniProt P51955); test: Inhibition of NEK2 at 1 uM
[36] = molecular target: Insulin receptor (Homo sapiens) (UniProt P06213); test: Inhibition of INSR at 1 uM
[37] = molecular target: T2, Cyclin-dependent kinase 2; test: Inhibition of CDK2/cyclin A
[38] = molecular target: Tyrosine-protein kinase receptor UFO (Homo sapiens) (UniProt P30530); test: Inhibition of Axl at 1 uM
[39] = molecular target: Serine/threonine-protein kinase Nek9 (Homo sapiens) (UniProt Q8TD19); test: Inhibition of NEK9 at 1 uM
Aurora kinase B [40] = molecular target: T1, Aurora kinase B; test: Inhibition of Aurora B in human HT29 cells assessed as complete loss of phospho-histone H3 staining by immunofluorescence assay; assay type: cell-based, HT-29
Procedure, shortened: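 Immunofluorescence for phospho-S10 histone H3 in HCT116 or HT29 cells, scored visually. Value taken as the lowest inhibitor concentration giving complete loss of staining, so it lies above the IC50. Units µM.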

[41] = molecular target: Serine/threonine-protein kinase PLK2 (Homo sapiens) (UniProt Q9NYY3); test: Inhibition of PLK2 at 1 uM
Aurora kinase B [42] = molecular target: T1, Aurora kinase B; test: Inhibition of N-terminal flag-tagged Aurora B expressed in Escherichia coli BL21-DE3 by ELISA
[43] = molecular target: Serine/threonine-protein kinase PLK1 (Homo sapiens) (UniProt P53350); test: Inhibition of PLK1 at 1 uM
HCT-116 = test: Antiproliferative activity against human HCT116 cells after 4 days by celltiter assay; assay type: functional, cell-based; details: HCT-116, 96 h
[44] = molecular target: cAMP-dependent protein kinase catalytic subunit alpha (Homo sapiens) (UniProt P17612); test: Inhibition of PRKACA at 1 uM
[45] = molecular target: Serine/threonine-protein kinase mTOR (Homo sapiens) (UniProt P42345); test: Inhibition of mTOR at 1 uM
[46] = molecular target: Activin receptor type-1B (Homo sapiens) (UniProt P36896); test: Inhibition of ALK4 at 1 uM
[47] = molecular target: Platelet-derived growth factor receptor alpha (Homo sapiens) (UniProt P16234); test: Inhibition of PDGFRA at 1 uM

Work on CC(=O)N1CCN(C(=O)Cc2ccc(Nc3ncc(F)c(Nc4ccc(C(=O)Nc5ccccc5Cl)cc4)n3)cc2)CC1 yielded an inhibition [1] of 9%, an inhibition [2] of 21% and an inhibition [3] of 36%. The inhibition [4] was 34%, the inhibition [5] was 11% and the inhibition [6] was 18%. It also gave an inhibition [7] of 4%, an inhibition [8] of 79% and an inhibition [9] of -1%. The inhibition [10] was 33%, the inhibition (Aurora kinase B [11]) was 59% and the inhibition [12] was 14%. For the same molecule, the inhibition [13] was 14%, the inhibition [14] was 46% and the inhibition [15] was 3%. For the same molecule, the inhibition [16] was 4%, the IC50 (Aurora kinase B [17]) was 0.057 µM and the inhibition [18] was 7%. The inhibition [19] was 11%, the inhibition [20] was 16% and the inhibition [21] was 10%. It also gave an inhibition [22] of 21%, an inhibition [23] of 23% and an inhibition [24] of 30%. For the same molecule, the inhibition [25] was 25%, the inhibition [26] was 15% and the inhibition [27] was 5%. For the same molecule, the inhibition [28] was 10%, the inhibition [29] was 41% and the inhibition [30] was 16%. The inhibition [31] was 8%, the inhibition [32] was -8% and the inhibition [33] was 43%. For the same molecule, the inhibition [34] was 13%, the inhibition [35] was 25% and the inhibition [36] was 16%. For the same molecule, the IC50 [37] was > 16 µM, the inhibition [38] was 46% and the inhibition [39] was 17%. The IC50 (Aurora kinase B [40]) was > 27 µM, the inhibition [41] was 12% and the IC50 (Aurora kinase B [42]) was 3.7 µM. The inhibition [43] was 3%, the IC50 (HCT-116) was 0.64 µM and the inhibition [44] was 7%. For the same molecule, the inhibition [45] was 11%, the inhibition [46] was 11% and the inhibition [47] was 23%.

— ChEMBL document CHEMBL1138512, “A class of 2,4-bisanilinopyrimidine Aurora A inhibitors with unusually high selectivity against Aurora B” (J Med Chem, 2009)
